According to ChEMBL document CHEMBL4020718, “Trifluoromethyl arylamides with antileukemia effect and intracellular inhibitory activity over serine/arginine-rich protein kinases (SRPKs)” (Eur J Med Chem, 2017):
Active and inactive are the calls of the source. No cut-off for these calls is given here.

Assays:
PBMC = test: Cytotoxicity against PHA-stimulated human PBMC assessed as reduction in cell viability at 25 uM after 48 hrs by MTT assay; format: cell-based
Procedure, shortened: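 Primary peripheral blood mononuclear cells seeded 1x10^5/well in complete RPMI; treated with 25 µM for 48 h. Viability by MTT (3 h, 37 °C, DMSO solubilization, 540 nm), vehicle taken as 100% viability; triplicate experiments, means ± standard deviation.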

Homo sapiens [1] = species: Homo sapiens; test: Inhibition of SRPK in human NALM6 cells assessed as decrease in VEGF mRNA expression level at 20 uM after 24 hrs by qRT-PCR analysis; format: cell-based
Procedure, shortened: (§1)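 Nalm6 given 20 µM for 24 h with 0.4% DMSO control; mRNA isolated with Tri Reagent, quantified spectrophotometrically, integrity checked on 1% agarose, then RT-PCR for target transcripts; one representative of three experiments.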

NALM-6 [2] = test: Effect on SRPK2 expression level in human NALM6 cells at 20 uM after 24 hrs by Western blot analysis; format: functional, cell-based
Procedure, shortened: (§2)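 Nalm6 treated 24 h at 20 µM (DMSO vehicle control), lysed at 2x10^7 cells/mL in PBS with 1% NP40, 1 mM EDTA, 150 mM NaCl, 10 mM Tris pH 7.4 plus protease/phosphatase inhibitors; on ice 10 min, sonicated, spun 15000 xg; SDS-PAGE, PVDF, milk block overnight, primary and secondary antibody 2 h each; representative of three.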

NALM-6 [3] = test: Induction of apoptosis in human NALM6 cells assessed as viable cells at 20 uM after 24 hrs by Annexin-V/FITC propidium iodide staining based flow cytometric analysis (reference value: 90.10%); format: functional; details: NALM-6, 24 h, read-out: Activity
Homo sapiens [4] = species: Homo sapiens; test: Inhibition of SRPK in human NALM6 cell lysates assessed as reduction in phospho-SR epitopes signal at 20 uM after 24 hrs by Western blot analysis; procedure, shortened: as §2
NALM-6 [5] = test: Effect on actin expression level in human NALM6 cells at 20 uM after 24 hrs by Western blot analysis; format: ADME, cell-based; details: nalm-6, 24 h; procedure, shortened: as §2
NALM-6 [6] = test: Synergistic cytotoxicity against human NALM6 cells assessed as reduction in cell viability by measuring combination index at 4.3 uM after 48 hrs in presence of 0.5 nM vincristine by MTT assay; format: functional
NALM-6 [7] = test: Induction of apoptosis in human NALM6 cells assessed as late apoptotic cells at 20 uM after 12 hrs by Annexin-V/FITC propidium iodide staining based flow cytometric analysis (reference value: 0.45%); format: functional
Jurkat = test: Cytotoxicity against human Jurkat cells assessed as reduction in cell viability up to 200 uM after 48 hrs by MTT assay; format: functional, cell-based; details: Homo sapiens, Jurkat, 48 h; read-out: IC50
Procedure, shortened: (§3)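 Cells (7x10^4/well) in RPMI-1640 with 10% FBS, 37 °C, 5% CO2; exposed to compound dilutions 0–200 µM (medium with 10% FBS, 0.4% DMSO) for 48 h. MTT added, 3 h at 37 °C, formazan dissolved in DMSO, absorbance 540 nm. IC50 from concentration–response; means ± standard deviation of three independent experiments.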

NALM-6 [8] = test: Induction of apoptosis in human NALM6 cells assessed as viable cells at 20 uM after 12 hrs by Annexin-V/FITC propidium iodide staining based flow cytometric analysis (reference value: 92.11%); format: functional; details: NALM-6, 12 h, read-out: Activity
Homo sapiens [9] = species: Homo sapiens; test: Inhibition of SRPK in human NALM6 cells assessed as decrease in MAP2K1 mRNA expression level at 20 uM after 24 hrs by qRT-PCR analysis; format: cell-based; procedure, shortened: as §1
HL-60 [10] = test: Antiproliferative activity against human HL60 cells at 20 uM by trypan blue dye exclusion assay; format: functional, cell-based; details: TDE = time-dependent effect
Procedure, shortened: (§4)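 Nalm6 at 1x10^4 or HL60 at 1.5x10^4 cells per well exposed to 20 µM; DMSO (0.4% v/v) as control. Viable cells counted by trypan blue exclusion on a hemocytometer at 0, 24, 48, 72 and 96 h; growth inhibition relative to control.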

Homo sapiens [11] = species: Homo sapiens; test: Inhibition of SRPK in human NALM6 cells assessed as decrease in MAP2K2 mRNA expression level at 20 uM after 24 hrs by qRT-PCR analysis; format: cell-based; procedure, shortened: as §1
NALM-6 [12] = test: Effect on SRPK1 expression level in human NALM6 cells at 20 uM after 24 hrs by Western blot analysis; format: functional, cell-based; procedure, shortened: as §2
NALM-6 [13] = test: Effect on actin expression level in human NALM6 cells at 20 uM after 24 hrs by qRT-PCR analysis; format: ADME, cell-based; details: nalm-6, 24 h
NALM-6 [14] = test: Induction of apoptosis in human NALM6 cells assessed as early apoptotic cells at 20 uM after 24 hrs by Annexin-V/FITC propidium iodide staining based flow cytometric analysis (reference value: 8.22%); format: functional
HL-60 [15] = test: Cytotoxicity against human HL60 cells assessed as cell growth inhibition at 20 uM after 96 hrs by trypan blue dye exclusion assay relative to control; format: functional; details: HL-60, 96 h, read-out: GI; procedure, shortened: as §4
NALM-6 [16] = test: Induction of autophagy in human NALM6 cells at 20 uM after 24 hrs by acridin orange staining based fluorescence microscopy; format: functional, cell-based
Procedure, shortened: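 Nalm6 (7x10^4/well) exposed 24 h to 20 µM or 0.4% DMSO, washed in PBS, stained with 1 µM acridine orange at 37 °C for 15 min, washed, resuspended in PBS; autophagosomes (red fluorescence) viewed by fluorescence microscopy; three experiments.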

Homo sapiens [17] = species: Homo sapiens; test: Inhibition of SRPK in human NALM6 cells assessed as decrease in RON mRNA expression level at 20 uM after 24 hrs by qRT-PCR analysis; format: cell-based; procedure, shortened: as §1
NALM-6 [18] = test: Cytotoxicity against human NALM6 cells assessed as cell growth inhibition at 20 uM after 96 hrs by trypan blue dye exclusion assay relative to control; format: functional; details: NALM-6, 96 h, read-out: GI; procedure, shortened: as §4
NALM-6 [19] = test: Antiproliferative activity against human NALM6 cells at 20 uM by trypan blue dye exclusion assay; format: functional, cell-based; details: TDE = time-dependent effect; procedure, shortened: as §4
NALM-6 [20] = test: Induction of apoptosis in human NALM6 cells assessed as late apoptotic cells at 20 uM after 24 hrs by Annexin-V/FITC propidium iodide staining based flow cytometric analysis (reference value: 1.68%); format: functional
NALM-6 [21] = test: Induction of apoptosis in human NALM6 cells assessed as necrotic cells at 20 uM after 24 hrs by Annexin-V/FITC propidium iodide staining based flow cytometric analysis (reference value: 0%); format: functional
NALM-6 [22] = test: Induction of apoptosis in human NALM6 cells assessed as early apoptotic cells at 20 uM after 12 hrs by Annexin-V/FITC propidium iodide staining based flow cytometric analysis (reference value: 7.40%); format: functional
NALM-6 [23] = test: Induction of apoptosis in human NALM6 cells assessed as necrotic cells at 20 uM after 12 hrs by Annexin-V/FITC propidium iodide staining based flow cytometric analysis (reference value: 0.04%); format: functional
NALM-6 [24] = test: Synergistic cytotoxicity against human NALM6 cells assessed as reduction in cell viability by measuring combination index at 8.5 uM after 48 hrs in presence of 1 nM vincristine by MTT assay; format: functional
HL-60 [25] = test: Cytotoxicity against human HL60 cells assessed as reduction in cell viability up to 200 uM after 48 hrs by MTT assay; format: functional, cell-based; details: Homo sapiens, HL-60, 48 h; read-out: IC50; procedure, shortened: as §3
NALM-6 [26] = test: Cytotoxicity against human NALM6 cells assessed as reduction in cell viability up to 200 uM after 48 hrs by MTT assay; format: functional, cell-based; details: Homo sapiens, NALM-6, 48 h; read-out: IC50; procedure, shortened: as §3
NALM-6 [27] = test: Synergistic cytotoxicity against human NALM6 cells assessed as reduction in cell viability by measuring combination index at 3 uM after 48 hrs in presence of 1 nM vincristine by MTT assay; format: functional
NALM-6 [28] = test: Synergistic cytotoxicity against human NALM6 cells assessed as reduction in cell viability by measuring combination index at 1.5 uM after 48 hrs in presence of 0.5 nM vincristine by MTT assay; format: functional
NALM-6 [29] = test: Synergistic cytotoxicity against human NALM6 cells assessed as reduction in cell viability by measuring combination index at 17.9 uM after 48 hrs in presence of 1 nM vincristine by MTT assay; format: functional
NALM-6 [30] = test: Synergistic cytotoxicity against human NALM6 cells assessed as reduction in cell viability by measuring combination index at 8.9 uM after 48 hrs in presence of 0.5 nM vincristine by MTT assay; format: functional

O=C(Nc1cc(C(F)(F)F)ccc1Nc1ccc(Br)cc1)c1cccnc1
Activity (PBMC): Non-Toxic | inhibition (Homo sapiens [1]): Active | Activity (NALM-6 [2]): inactive | viability at 20 µM (NALM-6 [3]): 84.4% | inhibition (Homo sapiens [4]): Active | Activity (NALM-6 [5]): Non-Toxic | CI (NALM-6 [6]): 0.45 | Activity (NALM-6 [7]): 0.67% | IC50 (Jurkat): 17.8 µM | viability at 20 µM (NALM-6 [8]): 87% | inhibition (Homo sapiens [9]): Active | Activity (HL-60 [10]): Tde | inhibition (Homo sapiens [11]): Active | Activity (NALM-6 [12]): inactive | Activity (NALM-6 [13]): Non-Toxic | Activity (NALM-6 [14]): 14.66% | inhibition of growth at 20 µM (HL-60 [15]): 38% | Activity (NALM-6 [16]): Active | inhibition (Homo sapiens [17]): Active | inhibition of growth at 20 µM (NALM-6 [18]): 66% | Activity (NALM-6 [19]): Tde | Activity (NALM-6 [20]): 0.92% | Activity (NALM-6 [21]): 0.01% | Activity (NALM-6 [22]): 12.33% | Activity (NALM-6 [23]): 0% | CI (NALM-6 [24]): 0.78 | IC50 (HL-60 [25]): 8.5 µM | IC50 (NALM-6 [26]): 17 µM

O=C(Nc1cc(C(F)(F)F)ccc1Nc1ccc(Br)cc1)c1ccccc1
CI (NALM-6 [27]): 1.05 | Activity (PBMC): Non-Toxic | CI (NALM-6 [28]): 0.56 | Activity (NALM-6 [2]): inactive | viability at 20 µM (NALM-6 [3]): 73.2% | Activity (NALM-6 [5]): Non-Toxic | Activity (NALM-6 [7]): 0.52% | IC50 (Jurkat): 33.8 µM | viability at 20 µM (NALM-6 [8]): 85.9% | Activity (HL-60 [10]): Tde | Activity (NALM-6 [12]): inactive | Activity (NALM-6 [13]): Non-Toxic | Activity (NALM-6 [14]): 24.73% | inhibition of growth at 20 µM (HL-60 [15]): 48% | Activity (NALM-6 [16]): Active | inhibition (Homo sapiens [17]): Active | inhibition of growth at 20 µM (NALM-6 [18]): 72% | Activity (NALM-6 [19]): Tde | Activity (NALM-6 [20]): 2.01% | Activity (NALM-6 [21]): 0.01% | Activity (NALM-6 [22]): 13.53% | Activity (NALM-6 [23]): 0.02% | IC50 (HL-60 [25]): 11.8 µM | IC50 (NALM-6 [26]): 6 µM

O=C(Nc1cc(C(F)(F)F)ccc1Nc1ccc(Br)cc1)c1cccnc1Cl
Activity (PBMC): Toxic | Activity (NALM-6 [2]): inactive | viability at 20 µM (NALM-6 [3]): 86.8% | CI (NALM-6 [29]): 1.02 | Activity (NALM-6 [5]): Non-Toxic | Activity (NALM-6 [7]): 0.52% | IC50 (Jurkat): 20.6 µM | viability at 20 µM (NALM-6 [8]): 87.9% | CI (NALM-6 [30]): 0.57 | Activity (HL-60 [10]): Tde | Activity (NALM-6 [12]): inactive | Activity (NALM-6 [13]): Non-Toxic | Activity (NALM-6 [14]): 11.91% | inhibition of growth at 20 µM (HL-60 [15]): 33% | Activity (NALM-6 [16]): Active | inhibition of growth at 20 µM (NALM-6 [18]): 37% | Activity (NALM-6 [19]): Tde | Activity (NALM-6 [20]): 1.16% | Activity (NALM-6 [21]): 0.07% | Activity (NALM-6 [22]): 11.7% | Activity (NALM-6 [23]): 0% | IC50 (HL-60 [25]): 14.2 µM | IC50 (NALM-6 [26]): 35.7 µM
